Source: ChEMBL document CHEMBL1148774, “Doxazolidine induction of apoptosis by a topoisomerase II independent mechanism” (J Med Chem, 2007)
The source made the active and inactive calls. The rule behind the calls is not given here.

What was measured:
[1] = tested on: HL60/MX2; test: Induction of apoptosis in topoisomerase 2 deficient HL60/MX2 cells assessed as annexin V positive cells; format: functional, Homo sapiens
Method in brief: (§1)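 HL-60 and HL-60/MX2 cells in RPMI 1640/10% FBS were treated with 100 nM drug or vehicle for 24 h. Cells were washed in cold PBS and stained with annexin V-fluorescein plus propidium iodide in binding buffer (140 mM NaCl, 10 mM HEPES pH 7.4, 2.5 mM CaCl2). The percent annexin V-positive cells was read by flow cytometry.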

[2] = tested on: MDA-MB-435; test: Growth inhibition of human MDA-MB-435 cells after 3 hrs by MTT assay; format: functional, cell-based; settings: MDA-MB-435, 3 h
Method in brief: (§2)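 Adherent cells grown in 10% FBS medium (RPMI 1640 or DMEM) were exposed to drug for 3 h. They were then grown until control wells reached ~80% confluence (3–5 days) and quantified by MTT metabolism or crystal violet staining. IC50 was taken from growth inhibition. Each condition was run in hexuplicate, and experiments were done at least twice.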

[3] = tested on: HCT-116; test: Induction of apoptosis in human HCT116 cells at 400 nM for 3 hrs relative to control cells by annexin V staining assay; format: functional, cell-based
Method in brief: (§3)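 HCT-116 cells in McCoy's medium/10% FBS were exposed to drug at a series of concentrations, or to vehicle, for 3 h. At 48 h post-treatment they were trypsinized and washed in cold PBS. They were then stained with annexin V-fluorescein and propidium iodide in HEPES pH 7.4/CaCl2 binding buffer, and the percent apoptotic cells was measured by flow cytometry.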

[4] = tested on: DU-145; test: Growth inhibition of human DU145 cells after 48 hrs by MTT assay; format: functional, cell-based; settings: DU-145, 48 h
[5] = tested on: HL60/MX2; test: Effect on G2/M arrest in topoisomerase 2 deficient human HL60/MX2 cells at 100 nM after 24 hrs; format: functional, cell-based
Method in brief: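 HL-60/MX2 cells in RPMI 1640/10% FBS were treated with 100 nM drug or vehicle for 24 h, then centrifuged and washed in cold PBS. They were fixed in 50% ethanol, treated with RNase A and stained with propidium iodide (50 μg/mL final). Cell cycle distribution was read by flow cytometry.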

[6] = species: Homo sapiens; test: Inhibition of topoisomerase 2 at 50 nM by decatenation assay
Method in brief: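 Human recombinant topoisomerase II (one unit) was incubated with 143 ng catenated kinetoplast DNA, with or without drug, for 30 min at 37 °C. The buffer held 120 mM KCl, 50 mM Tris-HCl, 10 mM MgCl2, 0.5 mM DTT, 0.5 mM ATP and 30 μg/mL BSA. Reactions were stopped with sarkosyl/glycerol dye, and decatenation was resolved by agarose gel electrophoresis.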

[7] = tested on: HL-60; test: Induction of apoptosis in HL60 cells assessed as annexin V positive cells; format: functional, Homo sapiens; method in brief: as §1
[8] = Growth inhibition of human IGROVI cells after 48 hrs by MTT assay; format: functional, cell-based
[9] = tested on: UACC-257; test: Growth inhibition of human UACC257 cells after 48 hrs by MTT assay; format: functional, cell-based; settings: UACC-257, 48 h
[10] = tested on: A-375; test: Growth inhibition of human A375 cells after 3 hrs by MTT assay; format: functional, cell-based; settings: A-375, 3 h; method in brief: as §2
[11] = tested on: HCT-116; test: Induction of apoptosis in human HCT116 cells at 200 nM for 3 hrs by annexin V staining assay; format: functional; method in brief: as §3
[12] = tested on: SF-268; test: Growth inhibition of human SF268 cells after 48 hrs by MTT assay; format: functional, cell-based; settings: SF-268, 48 h
[13] = tested on: RXF 393; test: Growth inhibition of human RXF393 cells after 48 hrs by MTT assay; format: functional, cell-based; settings: RXF 393, 48 h
[14] = Growth inhibition of human HL60(TB) cells after 48 hrs by crystal violet assay; format: functional, HL-60(TB); settings: HL-60, 48 h
[15] = tested on: SHP77; test: Growth inhibition of human SHP77 cells after 3 hrs by MTT assay; format: functional, cell-based; settings: SHP77, 3 h; method in brief: as §2
[16] = tested on: HCT-116; test: Induction of apoptosis in human HCT116 cells at 50 nM for 3 hrs by annexin V staining assay; format: functional; method in brief: as §3
[17] = tested on: MIA PaCa-2; test: Growth inhibition of human MiaPaCa2 cells after 3 hrs by MTT assay; format: functional, cell-based; settings: MIA PaCa-2, 3 h; method in brief: as §2
[18] = Growth inhibition of human MCF7/ADR cells after 48 hrs by crystal violet assay; format: functional, cell-based; settings: NCI/ADR-RES
[19] = tested on: BXPC-3; test: Growth inhibition of human BxPc3 cells after 3 hrs by MTT assay; format: functional, cell-based; settings: BXPC-3, 3 h; method in brief: as §2
[20] = tested on: PC-3; test: Growth inhibition of human PC3 cells after 3 hrs by MTT assay; format: functional, cell-based; settings: PC-3, 3 h; method in brief: as §2
[21] = species: Homo sapiens; test: Inhibition of topoisomerase 2 at 500 nM by decatenation assay
Method in brief: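 Kinetoplast DNA decatenation: 143 ng catenated kDNA with one unit human recombinant topoisomerase II, ± drug at 500 nM. Buffer: 120 mM KCl, 50 mM Tris-HCl, 10 mM MgCl2, 0.5 mM DTT, 0.5 mM ATP, 30 μg/mL BSA. Incubated 30 min at 37 °C. Stopped with sarkosyl/glycerol loading dye, then resolved by agarose gel electrophoresis.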

[22] = tested on: HCT-116; test: Growth inhibition of human HCT116 cells after 48 hrs by MTT assay; format: functional, cell-based; settings: HCT-116, 48 h
[23] = tested on: NCI-H460; test: Growth inhibition of human NCIH460 cells after 48 hrs by MTT assay; format: functional, cell-based; settings: NCI-H460, 48 h
[24] = tested on: HCT-116; test: Cell cycle arrest in human HCT116 cells by accumulation at G2/M phase at 400 nM for 3 hrs by flow cytometry; format: functional, cell-based
Method in brief: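 HCT-116 cells in McCoy's medium with 10% FBS, exposed 3 h at 400 nM or vehicle, then grown on and analysed 24 h post-treatment. Cells trypsinized, washed in cold PBS/2 mM EDTA, fixed in 50% ethanol, RNase A treated, stained with propidium iodide (50 μg/mL final). DNA content by FACScan flow cytometry.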

[25] = tested on: HL-60; test: Effect on G2/M arrest in human HL60 cells at 100 nM after 24 hrs; format: functional, cell-based
Method in brief: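 HL-60 cells kept in RPMI 1640 with 10% FBS, 2 mM L-glutamine, 10 mM HEPES. Exposed continuously for 24 h at 100 nM or vehicle. Cells centrifuged, washed in cold PBS/2 mM EDTA, fixed in 50% ethanol, RNase A treated, stained with propidium iodide (50 μg/mL final). Cell cycle distribution read by flow cytometry.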

For `COc1cccc2c1C(=O)c1c(O)c3c(c(O)c1C2=O)C[C@@](O)(C(=O)CO)C[C@@H]3O[C@H]1C[C@@H]2NCO[C@@H]2[C@H](C)O1` [DOXAZOLIDINE], the Activity [1] was 75%, the IC50 [2] was 0.01 µM and the Activity [3] was “Dose-dependent effect”. For the same compound, the IC50 [4] was 0.00316 µM, the Activity [5] was “Active” and the Activity [6] was “Active”. It also gave an Activity [7] of 77%, an IC50 [8] of under 0.00138 µM and an IC50 [9] of under 0.00151 µM. It also gave an IC50 [10] of 0.001 µM, an Activity [11] of 60% and an IC50 [12] of 0.00263 µM. The IC50 [13] was under 0.000977 µM, the IC50 [14] was 0.000331 µM and the IC50 [15] was 0.002 µM. For the same compound, the Activity [16] was 20%, the IC50 [17] was 0.00316 µM and the IC50 [18] was under 0.0186 µM. It also gave an IC50 [19] of 0.01 µM and an IC50 [20] of 0.01 µM.
`COc1cccc2c1C(=O)c1c(O)c3c(c(O)c1C2=O)C[C@@](O)(C(=O)CO)C[C@@H]3O[C@H]1C[C@H](N)[C@H](O)[C@H](C)O1` [DOXORUBICIN] gave an Activity [1] of 5%, an IC50 [2] of 0.158 µM and an IC50 [4] of 0.11 µM. For the same compound, the Activity [7] was 29%, the IC50 [8] was 0.11 µM and the Activity [21] was “Active”. It also gave an IC50 [9] of 0.209 µM, an IC50 [10] of 0.2 µM and an IC50 [12] of 0.0912 µM. It also gave an IC50 [22] of 0.0708 µM, an IC50 [13] of 0.178 µM and an IC50 [14] of 0.0589 µM. It also gave an IC50 [15] of over 1 µM, an IC50 [17] of 0.316 µM and an IC50 [23] of 0.00603 µM. For the same compound, the IC50 [18] was 13.2 µM, the Activity [24] was “Active” and the Activity [25] was “inactive”. For the same compound, the IC50 [20] was 0.316 µM.
